Experimental data as given in paper PMC3060995 (Peptides, 2011).

Legend:
[1] = test system: food intake in freely-feeding rats; experiment: 3-h IV infusion at dark onset, food intake in non-food-deprived rats; format: in vivo, rat (male Sprague-Dawley)
Outline: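 Male Sprague-Dawley rats (350–500 g), housed individually on a 12:12-h light-dark cycle, had ad libitum ground chow. They were jugular-catheterised and tethered to infusion swivels. Each received a single 3-h jugular infusion per day of test compound or vehicle (0.15 M NaCl, 0.1% BSA). Food intake was recorded continuously from bowl weight. Rats with non-patent catheters (Brevital test) were excluded. Analysis used repeated-measures ANOVA with paired t-tests.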

[2] = test system: food intake in freely-feeding rats; conditions: cited from earlier work
[3] = 15 pmol/kg/min, 3-h IV infusion at dark onset, vs vehicle, 11–15 rats

Row | Substance | effect on food intake [1, 3] | effect on food intake ([1]; 50 pmol/kg/min, 3-h IV infusion at dark onset, vs vehicle, 11–16 rats) | effect on food intake ([1]; 150 pmol/kg/min, 3-h IV infusion at dark onset, vs vehicle, 11–16 rats) | approximate mean effective dose for inhibition of food intake ([2]; 3-h IV infusion at dark onset, rats, previously determined) [pmol/kg/min] | potency in reducing food intake relative to PYY(1–36)-NH2 ([2]; 3-h IV infusion during the early dark period, freely-feeding rats) | reduction of 3-h food intake ([1]; 15 pmol/kg/min, 3-h jugular vein infusion beginning 15 min before dark onset, vs vehicle, 11–16 rats, group means) [%] | inhibition of 3-h food intake ([1]; 50 pmol/kg/min, 3-h jugular vein infusion beginning 15 min before dark onset, vs vehicle, 11–16 rats, group means) [%] | relative anorexigenic potency (comparison between PYY forms) ([1]; 3-h IV infusion at dark onset, rats)
1 | peptide YY(1–36)-amide [PYY(1–36)-NH2] | significantly smaller effect | similarly reduced food in a dose-dependent manner | similarly reduced food in a dose-dependent manner |  |  |  |  | 
2 | peptide YY(3–36)-amide [PYY(3–36)-NH2] | significantly reduced food intake |  |  | ~15 | an order of magnitude more potent | 29 | 42 | more potent than Ser^13(PO3)-PYY(3–36)-NH2
